PubChem BioAssay
Activity calls are given as the source filed them.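 How the source made its calls, unless noted: active means primary screen active whose calcium signal fell more than 3 SD beyond the full-serotonin control mean in both duplicate plates; inactive means the rest.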

System: not listed separately
Assay: serotonin-gated TRPC4 signal block – cell-based, second counter screen, HEK293 TRPC4/5HT1a, Fluo-4, counter-screen for TRPC4 inhibitor project, confirmation (AID 434978);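 on outcome: serotonin given first at submaximal then at maximal dose after compound preincubation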
Conditions: Fluo-4 calcium flux, at 10 µM, serotonin added to trigger calcium flux; stronger effect = higher value
Method in brief: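 System: HEK293 line stably carrying TRPC4 plus 5HT1a receptor. Schedule: 110 s each for compound, submaximal and ECmax serotonin. Technique: kinetic Fluo-4 fluorescence readout of calcium flux. Replication: duplicate plates.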

SMILES | inhibition | outcome
CCC(O)(c1ccc(OC)cc1)C(CN1CCOCC1)c1ccccc1 (stereo not given) | 14.9% (active) | –
COc1ccc(Nc2cc(C)nc3ccc(OC)cc23)cc1 | – | inactive
Cc1ccc(C(C)(C)C)cc1S(=O)(=O)Nc1nc2ccccc2nc1Cl | 6.84% (active) | –
CN(C)C(CNC(=O)c1ccccc1OCc1ccc(Cl)cc1)c1ccco1 (stereo not given) | 23% (active) | –
COc1ccc(-c2csc(NC(=O)Cc3cccc4ccccc34)c2C(=O)O)cc1 | 40.2% (active) | –
CC1CCN(C(C)C(=O)Nc2ccccc2-c2ccccc2)CC1 (stereo not given) | 33.1% (active) | –
O=c1c2ccccc2nc(SCc2ccccc2)n1CC1CCCO1 (stereo not given) | 18.9% (active) | –
CC(=O)Nc1cccc(C(=O)NCC2(N3CCCCC3)CCCCC2)c1 | – | inactive
Cc1ccn2cc(CCNC(=O)c3ccc(Br)o3)nc2c1 | 34.1% (active) | –
CCOc1ccc2ccccc2c1CNCCc1ccc(S(N)(=O)=O)cc1 | 35.5% (active) | –
CCc1cccc(OCC(=O)Nc2ccc(C(=O)O)cc2NC(=O)COc2cccc(CC)c2)c1 | 40.9% (active) | –
COc1ccc(CN2CCN(C(=O)c3ccc(F)cc3)CC2)c(OC)c1 | 35.3% (active) | –
CCOc1ccc(Br)cc1/C=N/O | 29.2% (active) | –
CCC1CCCCN1Cc1nc2c(c(=O)n(C)c(=O)n2C)n1Cc1ccccc1 (stereo not given) | 38.1% (active) | –
O=C(c1ccc2c(c1)OCO2)C1CCCN(Cc2ccccc2OC(F)F)C1 (stereo not given) | 41.6% (active) | –
O=C(Nc1ccccc1N1CCN(C(=O)c2ccccc2)CC1)c1ccc(Br)o1 | 31.6% (active) | –
Cc1ccc(C(=O)C2=C(O)C(=O)N(Cc3cccnc3)C2c2ccc(Cl)c(Cl)c2)o1 (stereo not given) | 32.8% (active) | –
Cc1cccc(CCN(C(=O)c2snc(C(N)=O)c2N)C(C(=O)NCC2CCCO2)c2ccc(F)cc2)c1 (stereo not given) | 46.3% (active) | –
Cc1ccc(NC(=O)c2cc(N3C(=O)C=CC3=O)ccc2N2CCOCC2)cc1 | 34.6% (active) | –
Fc1ccccc1Sc1ccccc1CNC1=NCCN1 | 16.1% (active) | –

SMILES | inhibition | outcome
CC(C)C(NC(=O)c1ccc(C(C)(C)C)cc1)C(=O)NCC(c1ccccc1)N(C)C (stereo not given) | – | inactive
COCCn1c(SCC(=O)c2ccccc2)nc2ccccc2c1=O | 20.4% (active) | –
COc1ccc(SC[C@H](Cc2ccccc2)N2CCN(C)CCC2=O)cc1 | – | inactive
O=C(CCCSc1nc2ccccc2[nH]1)NCc1ccccc1Cl | 27.7% (active) | –
CCOC(=O)C1(Cc2ccccc2)CCN(CC2CC=CCC2)CC1 (stereo not given) | – | inactive
CCn1c(NCc2c[nH]c3ccccc23)nc2ccccc21 | 32.7% (active) | –
COc1ccc(C(CNC(=O)c2oc3ccc(F)cc3c2C)N2CCCCC2)cc1 (stereo not given) | – | inactive
CCC(=O)N1CCc2cc(S(=O)(=O)NCCN3CCCCC3CC)ccc21 (stereo not given) | 17.9% (active) | –
Nc1cc(N2CCCCC2)c([N+](=O)[O-])cc1Cl | – | inactive
Cc1c(CCOC(=O)c2cccc([N+](=O)[O-])c2)sc[n+]1CC(=O)c1ccccc1 | 28.9% (active) | –
CCOc1cc(CNCCCN2CCOCC2)cc(Br)c1OCc1ccccc1Cl | – | inactive
Cc1ccc(Sc2ccc(CO)cc2[N+](=O)[O-])cc1 | 7.78% (active) | –
Cc1ccc(Cn2c(Cc3ccccc3)nc3ccccc32)cc1 | 7.29% (active) | –
CC1CCc2c(sc(/N=C/N(C)C)c2C#N)C1 (stereo not given) | – | inactive
COc1ccccc1N1CCN(CC(C)N(C(=O)C2CCCCC2)c2ccccn2)CC1 (stereo not given) | 1.31% (active) | –
CCN(CC)c1ncnc2scc(C3COc4ccccc4O3)c12 (stereo not given) | 33% (active) | –
COc1ccc(Sc2nc(-c3ccccc3)ncc2C(=O)O)cc1 | 45.5% (active) | –
Cc1cccc(CN2CCCC(C(=O)Nc3ccccc3Oc3cccnc3)C2)c1 (stereo not given) | 35.8% (active) | –
Cn1nnnc1SCCNCc1ccccc1OCc1ccc(Cl)cc1 | 23.5% (active) | –
O=C(C[n+]1cccc(CNC(=O)c2ccc(OC(F)F)cc2)c1)Nc1ccc(SC(F)F)cc1 | – | inactive

System: TRPC4 (mouse), co-expressed with 5HT1a in HEK293
Assay: enhancement of serotonin-evoked TRPC4 response – cell-based, second counter screen, HEK293 TRPC4/5HT1a, Fluo-4, counter-screen for TRPC4 potentiator project, confirmation (AID 434979;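 active means signal rise over 3 SD above mean of control wells given weak agonist, in both repeats and first screen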)
Conditions: Fluo-4 calcium flux, at 10 µM, serotonin added at its EC20 dose; stronger effect = higher value

SMILES | outcome
CCC(O)(c1ccc(OC)cc1)C(CN1CCOCC1)c1ccccc1 (stereo not given) | inactive
COc1ccc(Nc2cc(C)nc3ccc(OC)cc23)cc1 | inactive
Cc1ccc(C(C)(C)C)cc1S(=O)(=O)Nc1nc2ccccc2nc1Cl | inactive
CN(C)C(CNC(=O)c1ccccc1OCc1ccc(Cl)cc1)c1ccco1 (stereo not given) | inactive
COc1ccc(-c2csc(NC(=O)Cc3cccc4ccccc34)c2C(=O)O)cc1 | inactive
CC1CCN(C(C)C(=O)Nc2ccccc2-c2ccccc2)CC1 (stereo not given) | inactive
O=c1c2ccccc2nc(SCc2ccccc2)n1CC1CCCO1 (stereo not given) | inactive
CC(=O)Nc1cccc(C(=O)NCC2(N3CCCCC3)CCCCC2)c1 | inactive
Cc1ccn2cc(CCNC(=O)c3ccc(Br)o3)nc2c1 | inactive
CCOc1ccc2ccccc2c1CNCCc1ccc(S(N)(=O)=O)cc1 | inactive
CCc1cccc(OCC(=O)Nc2ccc(C(=O)O)cc2NC(=O)COc2cccc(CC)c2)c1 | inactive
COc1ccc(CN2CCN(C(=O)c3ccc(F)cc3)CC2)c(OC)c1 | inactive
CCOc1ccc(Br)cc1/C=N/O | inactive
CCC1CCCCN1Cc1nc2c(c(=O)n(C)c(=O)n2C)n1Cc1ccccc1 (stereo not given) | inactive
O=C(c1ccc2c(c1)OCO2)C1CCCN(Cc2ccccc2OC(F)F)C1 (stereo not given) | inactive
O=C(Nc1ccccc1N1CCN(C(=O)c2ccccc2)CC1)c1ccc(Br)o1 | inactive
Cc1ccc(C(=O)C2=C(O)C(=O)N(Cc3cccnc3)C2c2ccc(Cl)c(Cl)c2)o1 (stereo not given) | inactive
Cc1cccc(CCN(C(=O)c2snc(C(N)=O)c2N)C(C(=O)NCC2CCCO2)c2ccc(F)cc2)c1 (stereo not given) | inactive
Cc1ccc(NC(=O)c2cc(N3C(=O)C=CC3=O)ccc2N2CCOCC2)cc1 | inactive
Fc1ccccc1Sc1ccccc1CNC1=NCCN1 | inactive

SMILES | outcome
CC(C)C(NC(=O)c1ccc(C(C)(C)C)cc1)C(=O)NCC(c1ccccc1)N(C)C (stereo not given) | inactive
COCCn1c(SCC(=O)c2ccccc2)nc2ccccc2c1=O | inactive
COc1ccc(SC[C@H](Cc2ccccc2)N2CCN(C)CCC2=O)cc1 | inactive
O=C(CCCSc1nc2ccccc2[nH]1)NCc1ccccc1Cl | inactive
CCOC(=O)C1(Cc2ccccc2)CCN(CC2CC=CCC2)CC1 (stereo not given) | inactive
CCn1c(NCc2c[nH]c3ccccc23)nc2ccccc21 | inactive
COc1ccc(C(CNC(=O)c2oc3ccc(F)cc3c2C)N2CCCCC2)cc1 (stereo not given) | inactive
CCC(=O)N1CCc2cc(S(=O)(=O)NCCN3CCCCC3CC)ccc21 (stereo not given) | inactive
Nc1cc(N2CCCCC2)c([N+](=O)[O-])cc1Cl | inactive
Cc1c(CCOC(=O)c2cccc([N+](=O)[O-])c2)sc[n+]1CC(=O)c1ccccc1 | inactive
CCOc1cc(CNCCCN2CCOCC2)cc(Br)c1OCc1ccccc1Cl | inactive
Cc1ccc(Sc2ccc(CO)cc2[N+](=O)[O-])cc1 | inactive
Cc1ccc(Cn2c(Cc3ccccc3)nc3ccccc32)cc1 | inactive
CC1CCc2c(sc(/N=C/N(C)C)c2C#N)C1 (stereo not given) | inactive
COc1ccccc1N1CCN(CC(C)N(C(=O)C2CCCCC2)c2ccccn2)CC1 (stereo not given) | inactive
CCN(CC)c1ncnc2scc(C3COc4ccccc4O3)c12 (stereo not given) | inactive
COc1ccc(Sc2nc(-c3ccccc3)ncc2C(=O)O)cc1 | inactive
Cc1cccc(CN2CCCC(C(=O)Nc3ccccc3Oc3cccnc3)C2)c1 (stereo not given) | inactive
Cn1nnnc1SCCNCc1ccccc1OCc1ccc(Cl)cc1 | inactive
O=C(C[n+]1cccc(CNC(=O)c2ccc(OC(F)F)cc2)c1)Nc1ccc(SC(F)F)cc1 | inactive
